Assay results published in ChEMBL document CHEMBL4406880, “Design, synthesis, and bioactivity of dihydropyrimidine derivatives as kinesin spindle protein inhibitors” (Bioorg Med Chem, 2019).

Columns and labels:
Format in all cases: functional
SF-539 = test: Growth inhibition of human SF539 cells assessed as cell viability at 0.001 uM incubated for 48 hrs by sulforhodamine B assay relative to control; settings: SF-539, 48 h, read-out: Activity
CCRF-CEM = test: Growth inhibition of human CCRF-CEM cells assessed as cell viability at 100 uM incubated for 48 hrs by sulforhodamine B assay; settings: read-out: Activity
NCI-H322M [1] = test: Growth inhibition of human NCI-H322M cells incubated for 48 hrs by sulforhodamine B assay
Method in brief: (§1)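 NCI-60 five-dose assay, SRB end-point, same culture conditions. Compound is tested at tenfold dilutions of 0.01, 0.1, 1, 10 and 100 µM for 48 h at 37 °C, with DMSO/PBS vehicle controls. Percentage growth at each concentration is taken against untreated cells and a time-zero plate. GI50 is 50% net growth decrease, TGI is total growth inhibition, and LC50 is 50% loss of initial cells.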

HCT-116 = test: Growth inhibition of human HCT116 cells assessed as cell viability at 0.001 uM incubated for 48 hrs by sulforhodamine B assay relative to control; settings: HCT-116, 48 h, read-out: Activity
NCI-H23 = test: Growth inhibition of human NCI-H23 cells assessed as cell viability at 0.1 uM incubated for 48 hrs by sulforhodamine B assay; settings: NCI-H23, 48 h, read-out: Activity
NCI/ADR-RES = test: Growth inhibition of human NCI/ADR-RES cells assessed as cell viability at 1 uM incubated for 48 hrs by sulforhodamine B assay; settings: read-out: Activity
SNB-75 = test: Induction of apoptosis in human SNB75 cells assessed as early apoptotic cells at 2 uM incubated for 24 hrs by annexin V FITC and propidium iodide based flow cytometry (reference value: 0.82 %)
SK-MEL-28 = test: Growth inhibition of human SK-MEL-28 cells assessed as cell viability at 0.1 uM incubated for 48 hrs by sulforhodamine B assay; settings: SK-MEL-28, 48 h, read-out: Activity
PC-3 = test: Growth inhibition of human PC3 cells assessed as cell viability at 1 uM incubated for 48 hrs by sulforhodamine B assay; settings: PC-3, 48 h, read-out: Activity
ACHN [2] = test: Growth inhibition of human ACHN cells assessed as cell viability at 0.1 uM incubated for 48 hrs by sulforhodamine B assay; settings: read-out: Activity
Method in brief: (§2)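 NCI-60 five-dose mode: five tenfold dilutions (0.01, 0.1, 1, 10, 100 µM) are applied for 48 h to cells in RPMI 1640 with 5% FBS at 37 °C. Endpoint is TCA fixation with sulforhodamine B read at 515 nm. % growth comes from the 0 h and control absorbances. GI50 is the concentration giving a 50% reduction in net cell growth.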

HL-60(TB) = test: Growth inhibition of human HL-60(TB) cells incubated for 48 hrs by sulforhodamine B assay; settings: HL-60, 48 h; method in brief: as §1
OVCAR-4 = test: Growth inhibition of human OVCAR4 cells assessed as cell viability at 0.1 uM incubated for 48 hrs by sulforhodamine B assay; settings: OVCAR-4, 48 h, read-out: Activity
MDA-MB-435 = test: Growth inhibition of human MDA-MB-435 cells incubated for 48 hrs by sulforhodamine B assay; settings: MDA-MB-435, 48 h
Method in brief: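 NCI-60 five-dose SRB assay in RPMI 1640 with 5% FBS, 37 °C, 5% CO2. Compound given at five tenfold dilutions, 0.01–100 µM, for 48 h. Adherent cells fixed with TCA, suspension cells with 16% final TCA. Bound SRB read at 515 nm and growth calculated against time-zero and untreated controls. GI50 taken from dose–response curves as the concentration giving a 50% decrease in net cell growth.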

ACHN [3] = test: Growth inhibition of human ACHN cells assessed as cell viability at 100 uM incubated for 48 hrs by sulforhodamine B assay; settings: read-out: Activity; method in brief: as §2
NCI-H322M [4] = test: Growth inhibition of human NCI-H322M cells assessed as cell viability at 0.001 uM incubated for 48 hrs by sulforhodamine B assay relative to control; settings: read-out: Activity
M14 = test: Growth inhibition of human M14 cells assessed as cell viability at 0.001 uM incubated for 48 hrs by sulforhodamine B assay relative to control; settings: M14, 48 h, read-out: Activity
HCC 2998 = test: Growth inhibition of human HCC2998 cells assessed as cell viability at 0.001 uM incubated for 48 hrs by sulforhodamine B assay relative to control; settings: HCC 2998, 48 h, read-out: Activity
OVCAR-5 = test: Growth inhibition of human OVCAR5 cells assessed as cell viability at 100 uM incubated for 48 hrs by sulforhodamine B assay; settings: OVCAR-5, 48 h, read-out: Activity
NCI-H322M [5] = test: Growth inhibition of human NCI-H322M cells assessed as cell viability at 100 uM incubated for 48 hrs by sulforhodamine B assay; settings: read-out: Activity
K562 = test: Growth inhibition of human K562 cells assessed as cell viability at 1 uM incubated for 48 hrs by sulforhodamine B assay; settings: K562, 48 h, read-out: Activity
CAKI-1 = test: Growth inhibition of human Caki1 cells assessed as cell viability at 0.1 uM incubated for 48 hrs by sulforhodamine B assay; settings: CAKI-1, 48 h, read-out: Activity
NCI-H460 = test: Growth inhibition of human NCI-H460 cells assessed as cell viability at 1 uM incubated for 48 hrs by sulforhodamine B assay; settings: NCI-H460, 48 h, read-out: Activity
MCF7 = test: Growth inhibition of human MCF7 cells assessed as cell viability at 0.001 uM incubated for 48 hrs by sulforhodamine B assay relative to control; settings: MCF7, 48 h, read-out: Activity
HOP-62 = test: Growth inhibition of human HOP62 cells assessed as cell viability at 1 uM incubated for 48 hrs by sulforhodamine B assay; settings: HOP-62, 48 h, read-out: Activity
COLO 205 = test: Growth inhibition of human COLO205 cells incubated for 48 hrs by sulforhodamine B assay; settings: COLO 205, 48 h; method in brief: as §2

`CC1=C(C(=O)OCc2ccccc2)C(c2ccc3c(c2)OCO3)n2c(nc3ccccc32)N1` (racemic) was tested, and the viability at 0.001 µM (SF-539) was 91%, the viability at 100 µM (CCRF-CEM) was 18% and the LC50 (concentration killing 50% of initial cells) (NCI-H322M [1]; read-out: LC50) was over 100000 nM. For the same compound, the TGI (NCI-H322M [1]; read-out: TGI) was over 100000 nM, the LC50 (concentration killing 50% of initial cells) (NCI-H322M [1]; read-out: pLC50 (converted)) was over 100000 nM and the TGI (NCI-H322M [1]; read-out: pTGI) was over 100000 nM. The viability at 0.001 µM (HCT-116) was 96%, the viability at 0.1 µM (NCI-H23) was 92% and the viability at 1 µM (NCI/ADR-RES) was 17%. It also gave an Activity (SNB-75) of 7.65%, a viability at 0.1 µM (SK-MEL-28) of 93% and a viability at 1 µM (PC-3) of 35%. For the same compound, the viability at 0.1 µM (ACHN [2]) was 107%, the GI50 (HL-60(TB); read-out: GI50) was 340 nM and the CC50 (HL-60(TB); read-out: LC50 (the source's name)) was over 100000 nM. It also gave a TGI (HL-60(TB); read-out: TGI) of over 100000 nM, a GI50 (HL-60(TB); read-out: pGI50 (converted)) of 339 nM and a CC50 (HL-60(TB); read-out: pLC50 (the source's name) (converted)) of over 100000 nM. The TGI (HL-60(TB); read-out: pTGI) was over 100000 nM, the viability at 0.1 µM (OVCAR-4) was 90% and the GI50 (MDA-MB-435; read-out: GI50) was 80 nM. The LC50 (MDA-MB-435; read-out: LC50) was over 100000 nM, the TGI (MDA-MB-435; read-out: TGI) was 350 nM and the GI50 (MDA-MB-435; read-out: pGI50 (converted)) was 85.1 nM. The LC50 (MDA-MB-435; read-out: pLC50 (converted)) was over 100000 nM, the TGI (MDA-MB-435; read-out: pTGI (converted)) was 347 nM and the viability at 100 µM (ACHN [3]) was 35%. The viability at 0.001 µM (NCI-H322M [4]) was 96%, the viability at 0.001 µM (M14) was 93% and the viability at 0.001 µM (HCC 2998) was 92%. It also gave a viability at 100 µM (OVCAR-5) of 51%, a viability at 100 µM (NCI-H322M [5]) of 50% and a viability at 1 µM (K562) of 23%. For the same compound, the viability at 0.1 µM (CAKI-1) was 74%, the viability at 1 µM (NCI-H460) was 10% and the viability at 0.001 µM (MCF7) was 86%. For the same compound, the viability at 1 µM (HOP-62) was 44%, the GI50 (COLO 205; read-out: GI50) was 500 nM and the LC50 (COLO 205; read-out: LC50) was over 100000 nM. The TGI (COLO 205; read-out: TGI) was over 100000 nM, the GI50 (COLO 205; read-out: pGI50 (converted)) was 501 nM and the LC50 (COLO 205; read-out: pLC50 (converted)) was over 100000 nM. It also gave a TGI (COLO 205; read-out: pTGI) of over 100000 nM.
